Results: PubChem BioAssay
The source made the active and inactive calls.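 Rule for the calls, unless noted: active = viability at or under a set limit in both replicates, limit being median viability minus 3 SD (cut at about 48% in these data, passing the limit was not always enough); inconclusive = at or under the limit in just one replicate; inactive = at or above the limit in both replicates.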

Assays:
[1] = reducers of endogenous Her2 protein level, primary screen, SKBR3 breast tumor cells, AlphaScreen, ATP viability (AID 461;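 active = Her2 level under about 52% in both replicate screens, with viability over 70% of control, limit read from the data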;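 for Her2 level: lower value means less Her2 protein in the cells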;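 for viability: percent of carrier control wells set as 100% viability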); conditions: 18-24 h, measured here: SKBR3 viability, ATP luminescence, at 10 µM
[2] = molecular target: Receptor tyrosine-protein kinase erbB-2 (Homo sapiens) (UniProt P04626); assay: as above; conditions: 18-24 h, at 10 µM, stronger effect = lower value
[3] = SK-BR-3 cell growth inhibitors, pilot screen, 24 h, human (AID 572;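 active = viability at or below 10% of carrier control in both of two separate runs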;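 note: compound exposure lasted between 18 and 24 h rather than exactly 24 h; 100% = carrier-treated control wells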); conditions: SK-BR-3 viability, CellTiter-Glo luminescence, at 10 µM, stronger effect = lower value
[4] = HUVEC growth inhibition – cell-based, human, primary screen (AID 575;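 active = viability at or below 30% in both replicate assays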;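 note: 100% = median of untreated cell wells with 0.1% DMSO on each plate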); conditions: HUVEC proliferation, CellTiter-Glo luminescence, 72 h; at 10 µM; stronger effect = lower value
Method in brief: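 Test system: primary human umbilical vein endothelial cells. Quantity: 1250 cells/well. Compound: single 10 µM dose, 0.1% DMSO, from 5x medium stock. Timing: 72 h treatment at 37 °C. Detection: ATP-based CellTiter-Glo luminescent read. Benchmarks: vehicle and MePR control wells. Format: 384-well plates coated with collagen.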

[5] = growth inhibitors of H69AR lung tumor, primary screen, human, duplicate replicates (AID 580); conditions: H69AR lung tumor cells viability, ATP luminescence, 72 h; at 10 µM; stronger effect = lower value;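 note: 100% = mean luminescence of untreated wells and 0% = no signal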
[6] = reversal of MRP1-mediated doxorubicin resistance, pilot screen, H69AR cells, doxorubicin co-treatment (AID 601;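 active = viability loss from added drug above about 55%, and viability with drug at most 40%, in both replicates, limit read from the data, passing the limit was not always enough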); conditions: CellTiter-Glo, 72 h, at 10 µM; for differential viability (reversal): stronger effect = higher value
[7] = 384-well plate pilot, post-Golgi transport modulator project, inhibition of yeast transport mutant growth (AID 636; in the data active = inhibition above about 31%); conditions: absorbance 615 nm, about 18 h, stronger effect = higher value
[8] = growth suppression of yeast trafficking mutant, preliminary HTS, modulators of trafficking downstream of Golgi apparatus project, 1536-format plate, OD 615 nm (AID 637; in the data active = inhibition above about 30%); conditions: yeast transport mutant growth, absorbance 615 nm, 18 h; stronger effect = higher value
[9] = H69AR cells + 2 uM doxorubicin, measured here: viability with 2 uM doxorubicin, stronger effect = lower value
[10] = H69AR cells, compound alone cytotoxicity

Chain of Receptor tyrosine-protein kinase erbB-2 (Homo sapiens) (P04626 whole entry, looked up): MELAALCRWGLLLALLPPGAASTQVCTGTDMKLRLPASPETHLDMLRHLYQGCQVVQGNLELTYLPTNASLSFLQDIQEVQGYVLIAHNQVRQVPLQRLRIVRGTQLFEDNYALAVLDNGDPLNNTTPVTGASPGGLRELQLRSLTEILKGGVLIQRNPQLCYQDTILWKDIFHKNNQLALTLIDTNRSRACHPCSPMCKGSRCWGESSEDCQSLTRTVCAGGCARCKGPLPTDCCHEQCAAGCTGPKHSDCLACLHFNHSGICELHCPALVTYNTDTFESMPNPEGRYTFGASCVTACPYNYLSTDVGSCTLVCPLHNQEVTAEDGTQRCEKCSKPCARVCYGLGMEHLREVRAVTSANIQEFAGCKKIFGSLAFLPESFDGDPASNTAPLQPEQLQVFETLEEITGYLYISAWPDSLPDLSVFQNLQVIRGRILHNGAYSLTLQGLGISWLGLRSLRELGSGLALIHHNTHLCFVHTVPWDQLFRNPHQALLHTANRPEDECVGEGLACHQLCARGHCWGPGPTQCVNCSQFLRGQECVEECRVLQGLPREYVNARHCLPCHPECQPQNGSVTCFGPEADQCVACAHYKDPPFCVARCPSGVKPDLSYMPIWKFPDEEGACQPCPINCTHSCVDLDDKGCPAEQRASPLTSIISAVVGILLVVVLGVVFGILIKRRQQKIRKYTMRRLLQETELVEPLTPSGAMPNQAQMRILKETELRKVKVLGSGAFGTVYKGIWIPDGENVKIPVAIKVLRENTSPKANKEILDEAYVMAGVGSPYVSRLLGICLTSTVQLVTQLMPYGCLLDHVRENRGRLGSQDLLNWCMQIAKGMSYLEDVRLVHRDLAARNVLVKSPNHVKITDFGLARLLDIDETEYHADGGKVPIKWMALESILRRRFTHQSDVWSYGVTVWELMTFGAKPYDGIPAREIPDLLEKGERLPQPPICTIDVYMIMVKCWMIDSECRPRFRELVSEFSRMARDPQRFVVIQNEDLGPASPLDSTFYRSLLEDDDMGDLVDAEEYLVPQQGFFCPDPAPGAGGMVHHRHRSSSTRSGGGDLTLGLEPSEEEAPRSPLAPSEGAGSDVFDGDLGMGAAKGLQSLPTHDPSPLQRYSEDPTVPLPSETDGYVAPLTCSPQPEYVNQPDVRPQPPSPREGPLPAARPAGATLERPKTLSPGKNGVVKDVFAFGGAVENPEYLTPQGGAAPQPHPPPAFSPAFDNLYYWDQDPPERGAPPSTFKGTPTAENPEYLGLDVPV

In the case of `CCOC(=O)c1cc2sccc2n1CC(=O)Nc1ccc(OC)cc1OC`, the viability [1] is reported as 90%, the Her2 level [2] is reported as 86.5% (inactive) and the viability [3] is reported as 90% (inactive). For the same compound, the viability [4] was 75.4% (inactive), the viability [5] was 82% (inactive) and the differential viability (reversal) ([6]; H69AR cells + 2 uM doxorubicin) was -7.66% (inactive). For the same compound, the viability [6, 9] was 89.6%, the viability [6, 10] was 82% and the inhibition [7] was -1.97% (inactive). The inhibition [8] was -3.82% (inactive).
For `CCOC(=O)c1cccc(NC(=O)CSc2nnc(C3CCCCC3)n2C)c1`, the viability [1] was 91%, the Her2 level [2] was 89% (inactive) and the viability [3] was 91% (inactive). The viability [4] was 92.3% (inactive), the viability [5] was 91.3% (inactive) and the differential viability (reversal) ([6]; H69AR cells + 2 uM doxorubicin) was 6.58% (inactive). The viability [6, 9] was 84.7%, the viability [6, 10] was 91.3% and the inhibition [7] was -6.22% (inactive). The inhibition [8] was -0.95% (inactive).
For `CCOc1ccc(S(=O)(=O)Nc2cccc(Cl)c2)cc1`, the viability [1] was 86%, the Her2 level [2] was 74.5% (inactive) and the viability [3] was 86% (inactive). The viability [4] was 50.7% (inactive), the viability [5] was 18.8% (active) and the differential viability (reversal) ([6]; H69AR cells + 2 uM doxorubicin) was -41.9% (inactive). The viability [6, 9] was 60.7%, the viability [6, 10] was 18.8% and the inhibition [7] was -5.07% (inactive). The inhibition [8] was -3.28% (inactive).
In the case of `Cn1c(=O)c2c(nc(NCCc3ccccc3)n2CC(=O)NCCc2ccccc2)n(C)c1=O`, the viability [1] is reported as 91%, the Her2 level [2] is reported as 90.5% (inactive) and the viability [3] is reported as 91% (inactive). The viability [4] was 99.9% (inactive), the viability [5] was 79% (inactive) and the differential viability (reversal) ([6]; H69AR cells + 2 uM doxorubicin) was 8.86% (inactive). The viability [6, 9] was 70.2%, the viability [6, 10] was 79% and the inhibition [7] was -1.05% (inactive). For the same compound, the inhibition [8] was 9.68% (inactive).
In the case of `O=C(OCCN1C(=O)c2ccccc2C1=O)c1ccc(S(=O)(=O)N2CCCCCC2)cc1`, the viability [1] is reported as 114%, the Her2 level [2] is reported as 76.5% (inactive) and the viability [3] is reported as 114% (inactive). The viability [4] was 78.5% (inactive), the viability [5] was 105% (inactive) and the differential viability (reversal) ([6]; H69AR cells + 2 uM doxorubicin) was 17.6% (inactive). The viability [6, 9] was 87.6%, the viability [6, 10] was 105% and the inhibition [7] was -6.22% (inactive). The inhibition [8] was 1.11% (inactive).
With `Cc1ccc(S(=O)(=O)CC(=O)N2CCCCCC2)cc1` the viability [1] was 85.5%, the Her2 level [2] was 100% (inactive) and the viability [3] was 85.5% (inactive). For the same compound, the viability [4] was 78.1% (inactive), the viability [5] was 92.7% (inactive) and the differential viability (reversal) ([6]; H69AR cells + 2 uM doxorubicin) was 1.99% (inactive). The viability [6, 9] was 90.7%, the viability [6, 10] was 92.7% and the inhibition [7] was -5% (inactive). The inhibition [8] was -6.07% (inactive).
With `COCCN1C(=O)C(=O)/C(=C(/O)c2cccc(S(=O)(=O)N(C)C)c2)C12C(=O)N(C)c1ccccc12` (stereo not given) the viability [1] was 110%, the Her2 level [2] was 91.5% (inactive) and the viability [3] was 110% (inactive). For the same compound, the viability [4] was 110% (inactive), the viability [5] was 99.5% (inactive) and the differential viability (reversal) ([6]; H69AR cells + 2 uM doxorubicin) was 3.6% (inactive). For the same compound, the viability [6, 9] was 95.9%, the viability [6, 10] was 99.5% and the inhibition [7] was -7.76% (inactive). For the same compound, the inhibition [8] was -2.38% (inactive).
For `Cc1ccc(N=C2NC(=O)CS2)c(C)c1`, the viability [1] was 71%, the Her2 level [2] was 91% (inactive) and the viability [3] was 71% (inactive). The viability [4] was 89.7% (inactive), the viability [5] was 102% (inactive) and the differential viability (reversal) ([6]; H69AR cells + 2 uM doxorubicin) was 5.32% (inactive). The viability [6, 9] was 96.7%, the viability [6, 10] was 102% and the inhibition [7] was -5% (inactive). The inhibition [8] was 5.57% (inactive).
For `CC1(C)CC(=O)C(C=NCCc2ccc(S(N)(=O)=O)cc2)=C(O)C1`, the viability [1] was 116%, the Her2 level [2] was 95% (inactive) and the viability [3] was 116% (inactive). The viability [4] was 98.7% (inactive), the viability [5] was 88% (inactive) and the differential viability (reversal) ([6]; H69AR cells + 2 uM doxorubicin) was -2.06% (inactive). For the same compound, the viability [6, 9] was 90%, the viability [6, 10] was 88% and the inhibition [7] was -6.13% (inactive). The inhibition [8] was -2.3% (inactive).
In the case of `Nn1c(SCC(=O)Nc2ccc3c(c2)OCCO3)nnc1C(F)(F)F`, the viability [1] is reported as 88.5%, the Her2 level [2] is reported as 78.5% (inactive) and the viability [3] is reported as 88.5% (inactive). For the same compound, the viability [4] was 88.3% (inactive), the viability [5] was 80.9% (inactive) and the differential viability (reversal) ([6]; H69AR cells + 2 uM doxorubicin) was -7.85% (inactive). For the same compound, the viability [6, 9] was 88.8%, the viability [6, 10] was 80.9% and the inhibition [7] was -2.5% (inactive). For the same compound, the inhibition [8] was 1.27% (inactive).
For `Cc1cc(C(=O)CSc2nc3ccccc3[nH]2)c(C)n1C`, the viability [1] was 100%, the Her2 level [2] was 86% (inactive) and the viability [3] was 100% (inactive). The viability [4] was 120% (inactive), the viability [5] was 94.4% (inactive) and the differential viability (reversal) ([6]; H69AR cells + 2 uM doxorubicin) was 12.8% (inactive). The viability [6, 9] was 81.6%, the viability [6, 10] was 94.4% and the inhibition [7] was -4.93% (inactive). The inhibition [8] was -8.36% (inactive).
In the case of `Cc1cccc(COc2ccc(/C(O)=C3\C(=O)C(=O)N(CCN(C)C)C3c3ccncc3)cc2)c1` (stereo not given), the viability [1] is reported as 108%, the Her2 level [2] is reported as 94% (inactive) and the viability [3] is reported as 108% (inactive). The viability [4] was 105% (inactive), the viability [5] was 97.3% (inactive) and the differential viability (reversal) ([6]; H69AR cells + 2 uM doxorubicin) was -3.29% (inactive). For the same compound, the viability [6, 9] was 101%, the viability [6, 10] was 97.3% and the inhibition [7] was -2.11% (inactive). For the same compound, the inhibition [8] was 3.28% (inactive).
With `O=c1[nH]c(SCc2cc(=O)n3ccccc3n2)nc2c1CCC2` the viability [1] was 101%, the Her2 level [2] was 83.5% (inactive) and the viability [3] was 101% (inactive). The viability [4] was 74.7% (inactive), the viability [5] was 85.2% (inactive) and the differential viability (reversal) ([6]; H69AR cells + 2 uM doxorubicin) was 1.62% (inactive). For the same compound, the viability [6, 9] was 83.6%, the viability [6, 10] was 85.2% and the inhibition [7] was -2.76% (inactive). The inhibition [8] was -2.22% (inactive).
For `NC(=O)c1c(-c2ccccc2)oc2ccc(O)cc12`, the viability [1] was 121%, the Her2 level [2] was 88% (inactive) and the viability [3] was 121% (inactive). The viability [4] was 96.2% (inactive), the viability [5] was 90.4% (inactive) and the differential viability (reversal) ([6]; H69AR cells + 2 uM doxorubicin) was 13.4% (inactive). The viability [6, 9] was 77%, the viability [6, 10] was 90.4% and the inhibition [7] was 1.18% (inactive). The inhibition [8] was -9.82% (inactive).
